The text below walks through data of ChEMBL document CHEMBL1138791, “Acyl sulfonamide anti-proliferatives: benzene substituent structure-activity relationships for a novel class of antitumor agents” (J Med Chem, 2004).

The test system of test [1] is L1210. Nature of the test: Diameter of zone of inhibition for cell colony formation of leukemia L1210 at the dose of 200 ug; Range is 1.3-5.85. Format: functional, Mus musculus. The essentials:
(§1)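 Soft agar disk diffusion: leukemia (L1210), solid tumor (HCT116, or colon H15) and normal fibroblast cells seeded in soft agar in separate 60 mm dishes. Compound applied to a filter paper disk (dose in μg/disk) set on the agar. Colony-formation inhibition zones read after 6–7 days at 37 °C. 200 zone units = 6.5 mm; 950 = total inhibition; a range marks partial colony shrinkage. n > 2 unless noted.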

Test [2] deals with HCT-116. Nature of the test: Diameter of zone of inhibition for cell colony formation of solid tumor HCT116 at the dose of 200 ug. Format: functional, Homo sapiens. The method in brief:
(§2)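 HCT116, L1210 leukaemia and normal fibroblast cells were seeded in soft agar in separate 60 mm dishes. The compound was applied to a filter-paper disk laid on the agar. Colony-formation inhibition zones were read after 6–7 days at 37 °C and expressed in zone units (200 units = 6.5 mm; 950 = total inhibition; 0 = none). n > 2 unless otherwise indicated.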

Test [3] in a line: Diameter of zone of inhibition for cell colony formation of normal fibroblast at the dose of 200 ug; Range is 0-11.7. Format: functional, Homo sapiens. The essentials: as §1
Test [4] is described as follows: Diameter of zone of inhibition for cell colony formation of normal fibroblast at the dose of 200 ug; Range is 0-16.9. Format: functional, Homo sapiens. The essentials:
as §1

Test [5] has as its system L1210. The test can be described thus: Diameter of zone of inhibition for cell colony formation of leukemia L1210 at the dose of 200 ug; Range is 0-9.1. The test is classed as functional, Mus musculus. The method in brief:
as §1

Test [6] can be described thus: Diameter of zone of inhibition for cell colony formation of normal fibroblast at the dose of 190 ug; Range is 0-16.575. The test is classed as functional, Homo sapiens. The essentials:
as §1

Test [7] has as its system HCT-116. Nature of the test: Diameter of zone of inhibition for cell colony formation of solid tumor HCT116 at the dose of 190 ug. Format: functional, Homo sapiens. The method in brief:
as §1

Test [8] concerns L1210. Nature of the test: Diameter of zone of inhibition for cell colony formation of leukemia L1210 at the dose of 190 ug; Range is 0-10.4. Format: functional, Mus musculus. The essentials: as §1
Test [9] has as its system HCT-116. Nature of the test: Diameter of zone of inhibition for cell colony formation of solid tumor HCT116 at the dose of 210 ug. Format: functional, Homo sapiens. The method in brief: as §2
The nature of test [10]: Diameter of zone of inhibition for cell colony formation of normal fibroblast at the dose of 210 ug; Range is 0-6.5. The test is classed as functional, Homo sapiens. The essentials:
as §1

Test [11] has as its system L1210. The test can be described thus: Diameter of zone of inhibition for cell colony formation of leukemia L1210 at the dose of 210 ug; Range is 0-5.525. The test is classed as functional, Mus musculus. The essentials:
as §1

The test system of test [12] is L1210. The test can be described thus: Diameter of zone of inhibition for cell colony formation of leukemia L1210 at the dose of 200 ug; Range is 0-6.5. Format: functional, Mus musculus. The method in brief: as §1
Test [13] in a line: Diameter of zone of inhibition for cell colony formation of normal fibroblast at the dose of 200 ug; Range is 0-2.6. The test is classed as functional, Homo sapiens. The method in brief:
as §1

The subject of test [14] is L1210. Nature of the test: Diameter of zone of inhibition for cell colony formation of leukemia L1210 at the dose of 190 ug. Format: functional, Mus musculus. The method in brief:
as §1

Test [15] is described as follows: Diameter of zone of inhibition for cell colony formation of normal fibroblast at the dose of 190 ug; Range is. The test is classed as functional, Homo sapiens. The method in brief: as §1
In test [16] the test system is HCT-116. The test can be described thus: Diameter of zone of inhibition for cell colony formation of solid tumor HCT116 at the dose of 210 ug: range is 6.5-8.125. Format: functional, Homo sapiens. The essentials:
as §2

In test [17] the test system is L1210. The test can be described thus: Diameter of zone of inhibition for cell colony formation of leukemia L1210 at the dose of 210 ug. The test is classed as functional, Mus musculus. The method in brief: as §1
For test [18], the system named is L1210. The test can be described thus: Diameter of zone of inhibition for cell colony formation of leukemia L1210 at the dose of 190 ug; Range is 3.75-4.875. The test is classed as functional, Mus musculus. The method in brief: as §1
Test [19] can be described thus: Diameter of zone of inhibition for cell colony formation of normal fibroblast at the dose of 190 ug; Range is 0-6.5. Format: functional, Homo sapiens. The essentials:
as §1

The test system of test [20] is L1210. The test can be described thus: Diameter of zone of inhibition for cell colony formation of leukemia L1210 at the dose of 210 ug; Range is 0-11.375. The test is classed as functional, Mus musculus. The method in brief:
as §1

Test [21] can be described thus: Diameter of zone of inhibition for cell colony formation of normal fibroblast at the dose of 210 ug; Range is 0-13. The test is classed as functional, Homo sapiens. The method in brief: as §1
Test [22] deals with L1210. Nature of the test: Diameter of zone of inhibition for cell colony formation of leukemia L1210 at the dose of 200 ug. Format: functional, Mus musculus. The method in brief: as §1
A short description of test [23]: Diameter of zone of inhibition for cell colony formation of normal fibroblast at the dose of 210 ug. Format: functional, Homo sapiens. The method in brief:
as §1

As to `O=C(NS(=O)(=O)c1ccc(Cl)c(Cl)c1)c1ccc(Cl)cc1Cl`, the Inhibition in the test on L1210 [1] is reported as 5.85 mm; in the test with HCT-116 [2], 18.2 mm; in [3], 11.7 mm.

As to `O=C(NS(=O)(=O)c1ccc(F)cc1)c1ccc(Cl)cc1Cl`, the Inhibition in the test on HCT-116 [2] was determined as 28.6 mm; in test [4], 16.9 mm; with L1210 [5], 9.1 mm.

As to `Cc1ccc(S(=O)(=O)NC(=O)c2ccc(Cl)cc2Cl)cc1`, the Inhibition in test [6] amounted to 16.57 mm; in the test on HCT-116 [7], 27.3 mm; with L1210 [8] it was 10.4 mm.

For `O=C(NS(=O)(=O)c1cc(Cl)cc(Cl)c1)c1ccc(Cl)cc1Cl`, the Inhibition was found to be 12.35 mm with HCT-116 [9], 6.5 mm in test [10] and 5.52 mm with L1210 [11].

Regarding `COC(=O)c1ccc(S(=O)(=O)NC(=O)c2ccc(Cl)cc2Cl)cc1`, the Inhibition in the test on HCT-116 [2] was 21.12 mm; in the test on L1210 [12] it was 6.5 mm; in test [13], 2.6 mm.

`O=C(NS(=O)(=O)c1ccc([N+](=O)[O-])cc1)c1ccc(Cl)cc1Cl`: the Inhibition in the test on HCT-116 [7] worked out at 17.55 mm; in the test with L1210 [14], 3.57 mm; in [15], 10.07 mm.

For the compound `Cc1cccc(S(=O)(=O)NC(=O)c2ccc(Cl)cc2Cl)c1`, the results for the Inhibition (in the test with HCT-116 [16]; in the test on L1210 [17]; in test [10]) were 8.12 mm, 6.5 mm and 6.5 mm, respectively.

As to `O=C(NS(=O)(=O)c1cccc(Cl)c1)c1ccc(Cl)cc1Cl`, the Inhibition with L1210 [18] was found to be 4.87 mm; in the test on HCT-116 [7], 16.73 mm; in test [19] it was 6.5 mm.

For `CN(C)c1ccc(S(=O)(=O)NC(=O)c2ccc(Cl)cc2Cl)cc1`, the Inhibition in the test with L1210 [20] was 11.37 mm; in the test with HCT-116 [9], 28.75 mm; in [21], 13 mm.

On to `O=C(NS(=O)(=O)c1ccc(Cl)cc1)c1ccc(C(F)(F)F)cc1C(F)(F)F`, for which the values for the Inhibition (with HCT-116 [2]; in test [3]; in the test on L1210 [22]) were 16.9 mm, 11.7 mm and 0 mm, respectively.

Take `O=C(NS(=O)(=O)c1ccccc1Cl)c1ccc(Cl)cc1Cl`: the Inhibition (in the test on L1210 [17]; in the test on HCT-116 [9]; in test [23]) was 0 mm in each case.

With `COc1ccc(S(=O)(=O)NC(=O)c2ccc(Cl)cc2Cl)cc1OC`, the Inhibition in the test on L1210 [17] turned out to be 0 mm; in the test on HCT-116 [9] it was 16.25 mm; in [10], 6.5 mm.
